Reference: ChEMBL document CHEMBL1926673, “Synthesis, molecular docking study and antitumor activity of novel 2-phenylindole derivatives” (Eur J Med Chem, 2012)

Assays:
MCF7 = assay: Cytotoxicity against human MCF7 cells after 48 hrs by SRB assay; type: functional, cell-based; conditions: MCF7, 48 h
How it was run: (§1)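 Cells seeded at 10⁴ per well and allowed to attach for 24 h, then exposed to compounds at 0, 1, 2.5 and 10 (four levels), triplicate wells per dose, for 48 h at 37 C in 5% CO₂. Cells were then fixed, washed and stained with sulforhodamine B. Excess dye was removed with acetic acid, and bound dye was recovered in Tris EDTA buffer. Results are given as IC₅₀.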

MDA-MB-231 = assay: Cytotoxicity against human MDA-MB-231 cells after 48 hrs by SRB assay; type: functional, cell-based; conditions: MDA-MB-231, 48 h; how it was run: as §1

O=C1NC(=O)C(=Cc2c(-c3ccc(O)cc3)[nH]c3ccccc23)C(=O)N1
IC50 (MCF7): 0.0418 µM

Oc1ccc(-c2cc3ccccc3[nH]2)cc1
IC50 (MCF7): 0.0718 µM

O=Cc1c(-c2ccc(O)cc2)[nH]c2ccccc12
IC50 (MDA-MB-231): 0.0422 µM | IC50 (MCF7): 0.009 µM

CC(=O)N/N=C/c1c(-c2ccc(O)cc2)[nH]c2ccccc12
IC50 (MCF7): 0.0323 µM

O=C(N/N=C/c1c(-c2ccc(O)cc2)[nH]c2ccccc12)c1ccccc1
IC50 (MDA-MB-231): 0.0282 µM | IC50 (MCF7): 0.0187 µM

Nc1ccccc1C(=O)N/N=C/c1c(-c2ccc(O)cc2)[nH]c2ccccc12
IC50 (MDA-MB-231): 0.0297 µM | IC50 (MCF7): 0.0179 µM

Nc1ccc(C(=O)N/N=C/c2c(-c3ccc(O)cc3)[nH]c3ccccc23)cc1
IC50 (MDA-MB-231): 0.0378 µM | IC50 (MCF7): 0.0037 µM

O=C(N/N=C/c1c(-c2ccc(O)cc2)[nH]c2ccccc12)c1ccc([N+](=O)[O-])cc1
IC50 (MDA-MB-231): 0.0325 µM | IC50 (MCF7): 0.0016 µM

O=C(N/N=C/c1c(-c2ccc(O)cc2)[nH]c2ccccc12)c1ccc(Cl)cc1
IC50 (MDA-MB-231): 0.0372 µM | IC50 (MCF7): 0.0038 µM

CN/N=C/c1c(-c2ccc(O)cc2)[nH]c2ccccc12
IC50 (MDA-MB-231): 0.0475 µM | IC50 (MCF7): 0.0177 µM

Oc1ccc(-c2[nH]c3ccccc3c2/C=N/Nc2ccccc2)cc1
IC50 (MDA-MB-231): 0.0251 µM | IC50 (MCF7): 0.0067 µM

Oc1ccc(-c2[nH]c3ccccc3c2/C=N/Nc2ccccc2Cl)cc1
IC50 (MDA-MB-231): 0.0316 µM | IC50 (MCF7): 0.0057 µM

NC(=S)N/N=C/c1c(-c2ccc(O)cc2)[nH]c2ccccc12
IC50 (MCF7): 0.032 µM

O/N=C/c1c(-c2ccc(O)cc2)[nH]c2ccccc12
IC50 (MCF7): 0.0276 µM

O=C1NC(=S)NC(=O)C1=Cc1c(-c2ccc(O)cc2)[nH]c2ccccc12
IC50 (MCF7): 0.0551 µM

N#CC(C#N)=Cc1c(-c2ccc(O)cc2)[nH]c2ccccc12
IC50 (MCF7): 0.0877 µM

Oc1ccc(-c2[nH]c3ccccc3c2-c2nc3ccccc3[nH]2)cc1
IC50 (MCF7): 0.0235 µM

Oc1ccc(-c2[nH]c3ccccc3c2-c2nc3ccccc3o2)cc1
IC50 (MDA-MB-231): 0.0153 µM | IC50 (MCF7): 0.0175 µM

Oc1ccc(-c2[nH]c3ccccc3c2-c2ncc[nH]2)cc1
IC50 (MCF7): 0.0284 µM

COC(=O)Oc1ccc(-c2cc3ccccc3[nH]2)cc1
IC50 (MCF7): 0.0936 µM

COC(=O)COc1ccc(-c2cc3ccccc3[nH]2)cc1
IC50 (MCF7): 0.035 µM

CCOC(=O)COc1ccc(-c2cc3ccccc3[nH]2)cc1
IC50 (MCF7): 0.102 µM

NC(=O)COc1ccc(-c2cc3ccccc3[nH]2)cc1
IC50 (MCF7): 0.0376 µM

O=C(COc1ccc(-c2cc3ccccc3[nH]2)cc1)NCCO
IC50 (MCF7): 0.0968 µM

O=C(COc1ccc(-c2cc3ccccc3[nH]2)cc1)Nc1ccncc1
IC50 (MCF7): 0.0211 µM

O=C(COc1ccc(-c2cc3ccccc3[nH]2)cc1)Nc1cnccn1
IC50 (MCF7): 0.0363 µM

O=C(COc1ccc(-c2cc3ccccc3[nH]2)cc1)N(CCO)CCO
IC50 (MCF7): 0.0275 µM

CN(C)C(=O)COc1ccc(-c2cc3ccccc3[nH]2)cc1
IC50 (MCF7): 0.0343 µM

O=C(COc1ccc(-c2cc3ccccc3[nH]2)cc1)N1CCCC1
IC50 (MDA-MB-231): 0.0422 µM | IC50 (MCF7): 0.0148 µM

NNC(=O)COc1ccc(-c2cc3ccccc3[nH]2)cc1
IC50 (MCF7): 0.02 µM

O=C(COc1ccc(-c2cc3ccccc3[nH]2)cc1)NNc1ccccc1
IC50 (MCF7): 0.028 µM

CC(=O)NNC(=O)COc1ccc(-c2cc3ccccc3[nH]2)cc1
IC50 (MCF7): 0.0929 µM

NC(=S)NNC(=O)COc1ccc(-c2cc3ccccc3[nH]2)cc1
IC50 (MCF7): 0.0447 µM

NS(=O)(=O)c1ccc(NC(=O)COc2ccc(-c3cc4ccccc4[nH]3)cc2)cc1
IC50 (MCF7): 0.0242 µM

Cc1cc(NS(=O)(=O)c2ccc(NC(=O)COc3ccc(-c4cc5ccccc5[nH]4)cc3)cc2)no1
IC50 (MDA-MB-231): 0.00956 µM | IC50 (MCF7): 0.0175 µM

O=C(COc1ccc(-c2cc3ccccc3[nH]2)cc1)Nc1ccc(S(=O)(=O)Nc2nccs2)cc1
IC50 (MDA-MB-231): 0.029 µM | IC50 (MCF7): 0.0074 µM

Cc1cc(C)n(C(=O)COc2ccc(-c3cc4ccccc4[nH]3)cc2)n1
IC50 (MCF7): 0.0432 µM

Cc1cc(-c2ccccc2)nn1C(=O)COc1ccc(-c2cc3ccccc3[nH]2)cc1
IC50 (MCF7): 0.0489 µM

CC1=NN(C(=O)COc2ccc(-c3cc4ccccc4[nH]3)cc2)C(=O)C1
IC50 (MCF7): 0.0318 µM

c1ccc(-c2nnc(COc3ccc(-c4cc5ccccc5[nH]4)cc3)o2)cc1
IC50 (MDA-MB-231): 0.0183 µM | IC50 (MCF7): 0.0137 µM

Nc1ccc(-c2nnc(COc3ccc(-c4cc5ccccc5[nH]4)cc3)o2)cc1
IC50 (MCF7): 0.048 µM

Nc1ccccc1-c1nnc(COc2ccc(-c3cc4ccccc4[nH]3)cc2)o1
IC50 (MCF7): 0.026 µM

Oc1ccccc1-c1nnc(COc2ccc(-c3cc4ccccc4[nH]3)cc2)o1
IC50 (MCF7): 0.039 µM

COc1ccc2nc(-c3nnc(COc4ccc(-c5cc6ccccc6[nH]5)cc4)o3)ccc2c1
IC50 (MCF7): 0.0221 µM
